Assay results from ChEMBL document CHEMBL1134387, “Synthesis and biodistribution of a new oxo-technetium-99m bis(aminothiol) complex as a potential melanoma tracer” (J Med Chem, 2001).

Assays:
Assay type in all cases: ADME, organism-based
Mus musculus [1] = test: Tumor to liver radioactivity ratio was determined in mice at 6 hr after (iv) administration in presence of [125I]-BZA; settings: in vivo
Mus musculus [2] = test: Biodistribution in tumor was determined at 3h in mice bearing C57B16 murine melanoma after (i.v.) administration; settings: in vivo, iv
Outline: (§1)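 C57 mice carrying B16 melanotic melanoma, implanted s.c. as 5×10^5 viable cells. Tumours were palpable after 10 days. Mice received 0.74 MBq of the 99mTc-labeled complex by tail-vein injection. Groups of n = 3 were killed by exsanguination at each time point. Weighed tissue aliquots were gamma-counted immediately and expressed as decay-corrected %ID/g, mean ± sem.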

Mus musculus [3] = test: Tumor to liver radioactivity ratio was determined in mice at 24 hr after (iv) administration in presence of [125I]-BZA; settings: in vivo
Mus musculus [4] = test: Biodistribution in tumor was determined at 6 hr in mice bearing C57B16 murine melanoma after (i.v.) administration; settings: in vivo, iv; outline: as §1
Mus musculus [5] = test: Tumor to lung radioactivity ratio was determined in mice at 1 hr after (iv) administration in presence of [125I]-BZA; settings: in vivo
Mus musculus [6] = test: Tumor to liver radioactivity ratio was determined in mice at 3h after (iv) administration in presence of [125I]-BZA; settings: in vivo
Mus musculus [7] = test: Tumor to blood radioactivity ratio was determined in mice at 24 hr after (iv) administration in presence of [125I]-BZA; settings: tumour
Mus musculus [8] = test: Tumor to blood radioactivity ratio was determined in mice at 3h after (iv) administration in presence of [125I]-BZA; settings: tumour
Mus musculus [9] = test: Biodistribution in tumor was determined at 1 hr in mice bearing C57B16 murine melanoma after (i.v.) administration; settings: in vivo, iv; outline: as §1
Mus musculus [10] = test: Biodistribution in tumor was determined at 24 hr in mice bearing C57B16 murine melanoma after (i.v.) administration; settings: in vivo, iv; outline: as §1
Mus musculus [11] = test: Tumor to blood radioactivity ratio was determined in mice at 6 hr after (iv) administration in presence of [125I]-BZA; settings: tumour
Mus musculus [12] = test: Tumor to lung radioactivity ratio was determined in mice at 3h after (iv) administration in presence of [125I]-BZA; settings: in vivo
Mus musculus [13] = test: Tumor to lung radioactivity ratio was determined in mice at 6 hr after (iv) administration in presence of [125I]-BZA; settings: in vivo
Mus musculus [14] = test: Tumor to blood radioactivity ratio was determined in mice at 1 hr after (iv) administration in presence of [125I]-BZA; settings: tumour
Mus musculus [15] = test: Tumor to lung radioactivity ratio was determined in mice at 24 hr after (iv) administration in presence of [125I]-BZA; settings: in vivo
Mus musculus [16] = test: Tumor to liver radioactivity ratio was determined in mice at 1 hr after (iv) administration in presence of [125I]-BZA; settings: in vivo

Ratio (Mus musculus [1]): 3.83 | ID/g (Mus musculus [2]): 3.85% | Ratio (Mus musculus [3]): 4.94 | ID/g (Mus musculus [4]): 3.53% | Ratio (Mus musculus [5]): 0.62 | Ratio (Mus musculus [6]): 1.1 | Ratio (Mus musculus [7]): 37.33 | Ratio (Mus musculus [8]): 7.79 | ID/g (Mus musculus [9]): 6.75% | ID/g (Mus musculus [10]): 0.79% | Ratio (Mus musculus [11]): 17.58 | Ratio (Mus musculus [12]): 0.69 | Ratio (Mus musculus [13]): 2.13 | Ratio (Mus musculus [14]): 6.55 | Ratio (Mus musculus [15]): 15.82 | Ratio (Mus musculus [16]): 1.12
SMILES: CCN(CC)CCNC(=O)c1ccc([125I])cc1
